# Experiments:
# Interstitial collagenase = biological target: T1, Interstitial collagenase (Homo sapiens, UniProt P03956); assay: Inhibition of MMP1 by fluorometric assay
# T1 sequence (P03956 whole entry): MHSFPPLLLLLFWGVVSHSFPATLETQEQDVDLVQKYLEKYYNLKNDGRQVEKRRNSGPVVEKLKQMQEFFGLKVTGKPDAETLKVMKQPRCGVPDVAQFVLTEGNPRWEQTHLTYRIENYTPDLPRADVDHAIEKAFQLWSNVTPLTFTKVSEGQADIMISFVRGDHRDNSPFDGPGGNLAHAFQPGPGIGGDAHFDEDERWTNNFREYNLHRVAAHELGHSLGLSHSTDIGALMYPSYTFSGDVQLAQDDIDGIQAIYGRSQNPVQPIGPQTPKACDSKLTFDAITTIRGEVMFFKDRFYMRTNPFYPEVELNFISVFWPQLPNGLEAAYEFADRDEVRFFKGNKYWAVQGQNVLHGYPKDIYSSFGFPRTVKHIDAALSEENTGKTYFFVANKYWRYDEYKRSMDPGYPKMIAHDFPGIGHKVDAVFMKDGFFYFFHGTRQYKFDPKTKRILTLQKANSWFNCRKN
# [1] = biological target: 72 kDa type IV collagenase (Homo sapiens, UniProt P08253)
# [2] = biological target: Matrix metalloproteinase-9 (Homo sapiens, UniProt P14780); assay: Inhibition of MMP9 by fluorometric assay
# [3] = biological target: Matrix metalloproteinase-14 (Homo sapiens, UniProt P50281); assay: Inhibition of human recombinant MMP14 by fluorometric assay
# Method in brief: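 Fluorogenic substrate Mca-Lys-Pro-Leu-Gly-Leu-Dap(Dnp)-Ala-Arg-NH2 (2 μM final). Enzymes: APMA-activated (2 mM, 2 h, 37 °C) pro-MMP-1 at 2.0 nM; MMP-14 catalytic domain at 1.0 nM. Each enzyme preincubated 4 h at 25 °C with seven inhibitor concentrations in Tris 50 mM pH 7.5, NaCl, CaCl2, Brij-35, 1% DMSO. Fluorescence (ex 325/em 395 nm) read every 15 s for 20 min.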
# [4] = biological target: T2, Disintegrin and metalloproteinase domain-containing protein 17 (Homo sapiens, UniProt P78536); assay: Inhibition of human recombinant ADAM17 by fluorometric assay
# [5] = biological target: T3, Disintegrin and metalloproteinase domain-containing protein 10 (Homo sapiens, UniProt O14672); assay: Inhibition of human recombinant ADAM10 by fluorometric assay
# T3 sequence (O14672 whole entry): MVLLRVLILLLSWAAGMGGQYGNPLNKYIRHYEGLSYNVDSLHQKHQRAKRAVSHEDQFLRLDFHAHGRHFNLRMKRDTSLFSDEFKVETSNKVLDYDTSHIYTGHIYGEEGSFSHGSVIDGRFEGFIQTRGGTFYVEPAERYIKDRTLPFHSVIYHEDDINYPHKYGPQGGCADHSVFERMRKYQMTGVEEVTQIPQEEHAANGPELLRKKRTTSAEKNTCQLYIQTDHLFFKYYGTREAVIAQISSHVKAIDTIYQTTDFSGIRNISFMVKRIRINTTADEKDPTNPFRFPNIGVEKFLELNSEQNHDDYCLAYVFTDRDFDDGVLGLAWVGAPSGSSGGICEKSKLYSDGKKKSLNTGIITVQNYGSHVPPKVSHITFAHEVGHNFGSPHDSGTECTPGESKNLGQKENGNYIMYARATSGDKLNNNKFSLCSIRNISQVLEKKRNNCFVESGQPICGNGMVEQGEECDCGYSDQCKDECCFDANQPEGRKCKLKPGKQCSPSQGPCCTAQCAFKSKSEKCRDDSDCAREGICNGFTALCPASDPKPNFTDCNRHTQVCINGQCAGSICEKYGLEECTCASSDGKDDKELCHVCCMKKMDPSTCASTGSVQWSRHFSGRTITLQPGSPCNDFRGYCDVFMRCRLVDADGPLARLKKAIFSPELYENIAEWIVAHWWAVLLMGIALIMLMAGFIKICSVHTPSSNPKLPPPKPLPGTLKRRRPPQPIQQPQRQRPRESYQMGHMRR
# Method in brief: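 Recombinant human ADAM-10 (20 nM) preincubated with seven inhibitor concentrations for 1 h at 37 °C in Tris 25 mM, ZnCl2 25 μM, Brij-35 0.005%, pH 9. Fluorogenic substrate Mca-Lys-Pro-Leu-Gly-Leu-Dap(Dnp)-Ala-Arg-NH2 at 10 μM final. Fluorescence (ex 325/em 395 nm) monitored every 15 s for 20 min. IC50 from initial velocities versus inhibitor-free control; mean of three independent experiments in duplicate.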
# [6] = biological target: T2, Disintegrin and metalloproteinase domain-containing protein 17; assay: Inhibition of ADAM17 in human A2774 cells assessed as inhibition of constitutive sALCAM release by ELISA; assay type: cell-based
# [7] = biological target: T2, Disintegrin and metalloproteinase domain-containing protein 17; assay: Inhibition of ADAM17 in human A2774 cells assessed as inhibition of pervanadate-induced sALCAM release by ELISA; assay type: cell-based
# [8] = biological target: T2, Disintegrin and metalloproteinase domain-containing protein 17; assay: Inhibition of ADAM17 in human A2774 cells assessed as inhibition of EGF-induced sALCAM release by ELISA; assay type: cell-based
# [9] = biological target: T2, Disintegrin and metalloproteinase domain-containing protein 17; assay: Inhibition of ADAM17 in human SKOV3 cells assessed as inhibition of constitutive sALCAM release by ELISA; assay type: cell-based, SK-OV-3
# SK-OV-3 = assay: Cytotoxicity against human SKOV3 cells after 72 hrs by MTT assay; assay type: cell-based; details: sk-ov-3, 72 h
# Method in brief: (§1)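 Cell lines grown in RPMI 1640 with 10% heat-inactivated FCS, 2 mM glutamine and penicillin-streptomycin at 37 °C, 5% CO2. Seeded at 2 × 10^3 cells/well and exposed to a range of inhibitor concentrations (DMSO stocks) for 24, 48 or 72 h at 37 °C. MTT added for 4 h, formazan dissolved in DMSO, absorbance read at 540 nm; mean of triplicates.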
# [10] = biological target: T2, Disintegrin and metalloproteinase domain-containing protein 17; assay: Inhibition of ADAM17 in human SKOV3 cells assessed as inhibition of EGF-induced sALCAM release by ELISA; assay type: cell-based, SK-OV-3
# [11] = biological target: T2, Disintegrin and metalloproteinase domain-containing protein 17; assay: Inhibition of ADAM17 in human MCF7 cells assessed as inhibition of constitutive sALCAM release by ELISA; assay type: cell-based
# [12] = biological target: T2, Disintegrin and metalloproteinase domain-containing protein 17; assay: Inhibition of ADAM17 in human MCF7 cells assessed as inhibition of pervanadate-induced sALCAM release by ELISA; assay type: cell-based
# [13] = biological target: T2, Disintegrin and metalloproteinase domain-containing protein 17; assay: Inhibition of ADAM17 in human MCF7 cells assessed as inhibition of EGF-induced sALCAM release by ELISA; assay type: cell-based
# [14] = biological target: T2, Disintegrin and metalloproteinase domain-containing protein 17; assay: Inhibition of ADAM17 in human MDA-MB-468 cells assessed as inhibition of constitutive sALCAM release by ELISA; assay type: cell-based
# [15] = biological target: T2, Disintegrin and metalloproteinase domain-containing protein 17; assay: Inhibition of ADAM17 in human MDA-MB-468 cells assessed as inhibition of pervanadate-induced sALCAM release by ELISA; assay type: cell-based
# [16] = biological target: T2, Disintegrin and metalloproteinase domain-containing protein 17; assay: Inhibition of ADAM17 in human MDA-MB-468 cells assessed as inhibition of EGF-induced sALCAM release by ELISA; assay type: cell-based
# [17] = biological target: T2, Disintegrin and metalloproteinase domain-containing protein 17; assay: Inhibition of ADAM17 in human GI-CA-N cells assessed as inhibition of constitutive sALCAM release by ELISA; assay type: cell-based
# [18] = biological target: T2, Disintegrin and metalloproteinase domain-containing protein 17; assay: Inhibition of ADAM17 in human GI-CA-N cells assessed as inhibition of pervanadate-induced sALCAM release by ELISA; assay type: cell-based
# [19] = Cytotoxicity against human A2774 cells after 72 hrs by MTT assay; assay type: cell-based; details: a2774, 72 h; method in brief: as §1
# MCF7 = assay: Cytotoxicity against human MCF7 cells after 72 hrs by MTT assay; assay type: cell-based; details: mcf7, 72 h; method in brief: as §1
# MDA-MB-468 = assay: Cytotoxicity against human MDA-MB-468 cells after 72 hrs by MTT assay; assay type: cell-based; details: mda-mb-468, 72 h; method in brief: as §1
# [20] = Cytotoxicity against human GI-CA-N cells after 72 hrs by MTT assay; assay type: cell-based; method in brief: as §1
# [21] = biological target: T2, Disintegrin and metalloproteinase domain-containing protein 17; details: A2774
# T2 sequence (P78536 whole entry, the tested form may be a part): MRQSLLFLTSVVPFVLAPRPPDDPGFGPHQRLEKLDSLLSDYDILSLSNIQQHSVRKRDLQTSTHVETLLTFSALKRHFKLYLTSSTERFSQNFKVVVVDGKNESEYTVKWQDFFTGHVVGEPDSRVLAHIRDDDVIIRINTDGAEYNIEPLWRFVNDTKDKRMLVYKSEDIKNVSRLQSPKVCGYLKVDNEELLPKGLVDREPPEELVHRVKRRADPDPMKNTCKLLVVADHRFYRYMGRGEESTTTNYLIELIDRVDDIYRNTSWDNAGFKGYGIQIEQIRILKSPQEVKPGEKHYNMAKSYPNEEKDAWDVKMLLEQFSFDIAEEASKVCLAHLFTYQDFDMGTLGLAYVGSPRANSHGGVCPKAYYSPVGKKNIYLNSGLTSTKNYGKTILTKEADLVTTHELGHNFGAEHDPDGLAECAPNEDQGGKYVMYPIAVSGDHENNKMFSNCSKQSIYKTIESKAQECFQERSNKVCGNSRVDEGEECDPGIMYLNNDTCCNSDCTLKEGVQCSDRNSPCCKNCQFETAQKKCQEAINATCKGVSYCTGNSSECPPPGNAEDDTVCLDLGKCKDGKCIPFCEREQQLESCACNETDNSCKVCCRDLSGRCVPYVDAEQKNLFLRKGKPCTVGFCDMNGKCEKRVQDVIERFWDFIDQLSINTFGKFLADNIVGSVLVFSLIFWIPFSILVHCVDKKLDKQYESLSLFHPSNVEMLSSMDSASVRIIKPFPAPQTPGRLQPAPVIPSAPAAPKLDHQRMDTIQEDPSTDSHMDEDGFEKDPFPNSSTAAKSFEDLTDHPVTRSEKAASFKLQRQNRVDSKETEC
# Matrix metalloproteinase-9, sequence (P14780 whole entry): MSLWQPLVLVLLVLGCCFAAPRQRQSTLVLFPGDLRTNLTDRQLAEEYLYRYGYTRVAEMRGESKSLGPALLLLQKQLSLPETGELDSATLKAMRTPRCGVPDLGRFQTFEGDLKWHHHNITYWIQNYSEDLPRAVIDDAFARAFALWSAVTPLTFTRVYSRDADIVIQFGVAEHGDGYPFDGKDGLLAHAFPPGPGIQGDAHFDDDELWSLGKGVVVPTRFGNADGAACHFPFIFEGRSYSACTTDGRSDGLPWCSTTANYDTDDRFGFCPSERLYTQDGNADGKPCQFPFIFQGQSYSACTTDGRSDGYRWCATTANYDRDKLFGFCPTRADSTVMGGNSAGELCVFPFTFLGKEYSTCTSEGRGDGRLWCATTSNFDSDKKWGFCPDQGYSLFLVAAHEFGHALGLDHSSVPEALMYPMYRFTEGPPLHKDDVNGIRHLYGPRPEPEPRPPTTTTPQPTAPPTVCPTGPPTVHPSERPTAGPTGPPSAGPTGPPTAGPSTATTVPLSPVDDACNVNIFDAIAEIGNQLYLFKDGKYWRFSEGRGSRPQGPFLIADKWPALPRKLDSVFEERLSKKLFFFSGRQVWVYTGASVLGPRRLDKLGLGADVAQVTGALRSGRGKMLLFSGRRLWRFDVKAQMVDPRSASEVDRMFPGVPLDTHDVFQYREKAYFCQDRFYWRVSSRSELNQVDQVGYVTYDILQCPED
# 72 kDa type IV collagenase, sequence (P08253 whole entry): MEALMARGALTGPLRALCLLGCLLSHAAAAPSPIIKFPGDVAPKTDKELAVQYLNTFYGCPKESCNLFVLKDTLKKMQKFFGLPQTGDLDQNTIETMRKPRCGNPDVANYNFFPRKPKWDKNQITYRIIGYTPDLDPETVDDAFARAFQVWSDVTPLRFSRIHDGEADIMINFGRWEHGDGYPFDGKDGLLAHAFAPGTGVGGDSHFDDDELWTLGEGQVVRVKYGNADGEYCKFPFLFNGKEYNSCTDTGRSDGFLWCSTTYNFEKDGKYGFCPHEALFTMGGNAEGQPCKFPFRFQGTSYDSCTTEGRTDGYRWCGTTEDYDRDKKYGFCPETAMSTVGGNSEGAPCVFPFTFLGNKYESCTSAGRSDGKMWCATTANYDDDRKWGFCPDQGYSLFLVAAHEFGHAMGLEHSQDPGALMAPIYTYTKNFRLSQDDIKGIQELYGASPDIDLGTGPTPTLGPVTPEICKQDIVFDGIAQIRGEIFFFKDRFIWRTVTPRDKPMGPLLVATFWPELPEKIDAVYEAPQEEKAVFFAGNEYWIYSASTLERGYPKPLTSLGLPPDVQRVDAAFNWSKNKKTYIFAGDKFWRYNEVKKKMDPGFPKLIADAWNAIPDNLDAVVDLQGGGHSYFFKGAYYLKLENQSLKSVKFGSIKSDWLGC
smiles,measurement,setting,value
CC#CCOc1ccc(S(=O)(=O)N[C@H](CCN2C(=O)c3ccccc3C2=O)C(=O)NO)cc1,IC50,Interstitial collagenase,350 nM
same,IC50,[1],4.2 nM
same,IC50,[2],3.5 nM
same,IC50,[3],4.3 nM
same,IC50,[4],0.7 nM
same,IC50,[5],190 nM
same,IC50,[6],1100 nM
same,IC50,[7],15 nM
same,IC50,[8],550 nM
same,IC50,[9],2600 nM
same,Activity,SK-OV-3,Not Active
same,IC50,[10],4.3 nM
same,IC50,[11],1400 nM
same,IC50,[12],51 nM
same,IC50,[13],760 nM
same,IC50,[14],1700 nM
same,IC50,[15],800 nM
same,IC50,[16],280 nM
same,IC50,[17],97 nM
same,IC50,[18],73 nM
same,Activity,[19],Not Active
same,Activity,MCF7,Not Active
same,Activity,MDA-MB-468,Not Active
same,Activity,[20],Not Active
same,IC50,[21],15 nM

# Reference: ChEMBL document CHEMBL1156274, “Potent arylsulfonamide inhibitors of tumor necrosis factor-alpha converting enzyme able to reduce activated leukocyte cell adhesion molecule shedding in cancer cell models” (J Med Chem, 2010)
